Measurements: ChEMBL document CHEMBL4689842, “EUbOPEN Chemogenomics Library wave 1” (2021)
“And” between values parts separate entries of the source, which are not always exact repeats. Equal values may be shown once.

Test system: Fibroblast
Assay: Multiplex assay against human fibroblast
Assay type: toxicity, cell-based
Outline: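 With compound added, live cells were imaged on a CQ1 microscope at 37°C and 5% CO2; staining with Hoechst33342, BioTracker Green Microtubule Cytoskeleton Dye, MitoTracker Red and Annexin V Alexa Fluor 680 had been done at seeding. The CellPathfinder machine-learning gating scheme split cells into Hoechst high-intensity objects or normal cells, normal cells into healthy, pyknosed or fragmented nuclei, and pyknosed cells into mitotic or apoptotic. The tubulin, mitochondrial-mass and membrane-permeability phenotypes are per cents of healthy-nucleus cells.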

[1] = 12 h, 10 µM, compound concentration 10 uM, replicate 1
[2] = 12 h, 10 µM, compound concentration 10 uM, replicate 2
[3] = 24 h, 10 µM, compound concentration 10 uM, replicate 1
[4] = 24 h, 10 µM, compound concentration 10 uM, replicate 2
[5] = 48 h, 10 µM, compound concentration 10 uM, replicate 1
[6] = 48 h, 10 µM, compound concentration 10 uM, replicate 2
[7] = 12 h, 1 µM, compound concentration 1 uM, replicate 1
[8] = 12 h, 1 µM, compound concentration 1 uM, replicate 2
[9] = 24 h, 1 µM, compound concentration 1 uM, replicate 1
[10] = 24 h, 1 µM, compound concentration 1 uM, replicate 2

Compound: CCOCCn1cc(C(=O)Nc2ccc(-n3nc(-c4cccnc4)cc3C(F)(F)F)cn2)ccc1=O [BI 1935]
- Population Apoptotic (%) [1]: 85% and 52% and 61%
- Population Fragmented Nuclei (%) [1]: 25% and 26% and 24%
- Population Healthy Nuclei (%) [1]: 45% and 60% and 58%
- Population Hoechst High Intensity Objects (%) [1]: 20% and 11% and 13%
- Population Membrane Permeable-Phenotype (%) [1]: 9% and 15% and 6%
- Population Normal (%) [1]: 79% and 88% and 86%
- Population Pyknosed Nuclei (%) [1]: 29% and 13% and 17%
- Population Apoptotic (%) [2]: 100% and 42% and 47%
- Population Membrane Permeable-Phenotype (%) [2]: 23% and 14% and 8%
- Population Normal (%) [2]: 62% and 60% and 92%
- Population Tubulin-Different-Phenotype (%) [2]: 23% and 57% and 64%
- Total Cell Count [2]: 78 and 61 and 79
- Population Apoptotic (%) [3]: 60% and 72% and 64%
- Population Fragmented Nuclei (%) [3]: 35% and 25% and 24%
- Population Healthy Nuclei (%) [3]: 50% and 61% and 62%
- Population Hoechst High Intensity Objects (%) [3]: 21% and 14% and 16%
- Population Membrane Permeable-Phenotype (%) [3]: 8% and 4%
- Population Mitotic Cells (%) [3]: 40% and 27% and 36%
- Population Normal (%) [3]: 78% and 85% and 83%
- Population Pyknosed Nuclei (%) [3]: 14% and 13% and 12%
- Population Apoptotic (%) [4]: 33% and 28% and 40%
- Population Healthy Nuclei (%) [4]: 44% and 25% and 66%
- Population Mitotic Cells (%) [4]: 66% and 71% and 60%
- Population Normal (%) [4]: 60% and 91%
- Population Tubulin-Different-Phenotype (%) [4]: 20% and 55% and 44%
- Total Cell Count [4]: 74 and 58 and 92
- Population Apoptotic (%) [5]: 55%
- Population Fragmented Nuclei (%) [5]: 44%
- Population Healthy Nuclei (%) [5]: 42%
- Population Hoechst High Intensity Objects (%) [5]: 22%
- Population Membrane Permeable-Phenotype (%) [5]: 0%
- Population Mitochondria Different-Phenotype (%) [5]: 40%
- Population Mitotic Cells (%) [5]: 44%
- Population Normal (%) [5]: 77%
- Population Pyknosed Nuclei (%) [5]: 12%
- Population Tubulin-Different-Phenotype (%) [5]: 86%
- Total Cell Count [5]: 90
- Population Apoptotic (%) [6]: 0%
- Population Fragmented Nuclei (%) [6]: 28%
- Population Healthy Nuclei (%) [6]: 71%
- Population Hoechst High Intensity Objects (%) [6]: 9%
- Population Membrane Permeable-Phenotype (%) [6]: 11%
- Population Mitochondria Different-Phenotype (%) [6]: 3%
- Population Mitotic Cells (%) [6]: 0%
- Population Normal (%) [6]: 90%
- Population Pyknosed Nuclei (%) [6]: 0%
- Population Tubulin-Different-Phenotype (%) [6]: 70%
- Total Cell Count [6]: 42

Compound: C[C@@]1(C(=O)Nc2ccc(F)nc2)CCCN1c1nc(Nc2cc(C3CC3)n[nH]2)c2cccn2n1 [BMS-754807]
- Population Apoptotic (%) [7]: 63%
- Population Fragmented Nuclei (%) [7]: 36%
- Population Healthy Nuclei (%) [7]: 50%
- Population Hoechst High Intensity Objects (%) [7]: 10%
- Population Membrane Permeable-Phenotype (%) [7]: 18%
- Population Mitochondria Different-Phenotype (%) [7]: 13%
- Population Mitotic Cells (%) [7]: 36%
- Population Normal (%) [7]: 89%
- Population Pyknosed Nuclei (%) [7]: 13%
- Population Tubulin-Different-Phenotype (%) [7]: 69%
- Total Cell Count [7]: 257
- Population Apoptotic (%) [8]: 66%
- Population Fragmented Nuclei (%) [8]: 75%
- Population Healthy Nuclei (%) [8]: 16%
- Population Hoechst High Intensity Objects (%) [8]: 28%
- Population Membrane Permeable-Phenotype (%) [8]: 50%
- Population Mitochondria Different-Phenotype (%) [8]: 33%
- Population Mitotic Cells (%) [8]: 33%
- Population Normal (%) [8]: 71%
- Population Pyknosed Nuclei (%) [8]: 8%
- Population Tubulin-Different-Phenotype (%) [8]: 66%
- Total Cell Count [8]: 52
- Population Apoptotic (%) [1]: 63% and 78%
- Population Fragmented Nuclei (%) [1]: 22% and 25%
- Population Healthy Nuclei (%) [1]: 42%
- Population Hoechst High Intensity Objects (%) [1]: 16% and 15%
- Population Mitotic Cells (%) [1]: 36% and 21%
- Population Normal (%) [1]: 84%
- Population Pyknosed Nuclei (%) [1]: 34% and 16%
- Total Cell Count [1]: 75 and 165
- Population Apoptotic (%) [2]: 80% and 33%
- Population Healthy Nuclei (%) [2]: 37% and 58%
- Population Hoechst High Intensity Objects (%) [2]: 29% and 13%
- Population Membrane Permeable-Phenotype (%) [2]: 17% and 22%
- Population Normal (%) [2]: 70% and 86%
- Total Cell Count [2]: 87 and 53
- Population Apoptotic (%) [9]: 63%
- Population Fragmented Nuclei (%) [9]: 27%
- Population Healthy Nuclei (%) [9]: 55%
- Population Hoechst High Intensity Objects (%) [9]: 9%
- Population Membrane Permeable-Phenotype (%) [9]: 10%
- Population Mitochondria Different-Phenotype (%) [9]: 26%
- Population Mitotic Cells (%) [9]: 36%
- Population Normal (%) [9]: 90%
- Population Pyknosed Nuclei (%) [9]: 16%
- Population Tubulin-Different-Phenotype (%) [9]: 70%
- Total Cell Count [9]: 219
- Population Apoptotic (%) [10]: 75%
- Population Fragmented Nuclei (%) [10]: 65%
- Population Healthy Nuclei (%) [10]: 19%
- Population Hoechst High Intensity Objects (%) [10]: 40%
- Population Membrane Permeable-Phenotype (%) [10]: 40%
- Population Mitochondria Different-Phenotype (%) [10]: 40%
- Population Mitotic Cells (%) [10]: 25%
- Population Normal (%) [10]: 59%
- Population Pyknosed Nuclei (%) [10]: 15%
- Population Tubulin-Different-Phenotype (%) [10]: 60%
- Total Cell Count [10]: 44
- Population Apoptotic (%) [3]: 41% and 63%
- Population Fragmented Nuclei (%) [3]: 26% and 20%
- Population Healthy Nuclei (%) [3]: 53% and 63%
- Population Hoechst High Intensity Objects (%) [3]: 21% and 13%
- Population Membrane Permeable-Phenotype (%) [3]: 35% and 15%
- Population Mitotic Cells (%) [3]: 58% and 36%
- Population Normal (%) [3]: 78% and 86%
- Population Pyknosed Nuclei (%) [3]: 19% and 15%
- Total Cell Count [3]: 80 and 166
- Population Apoptotic (%) [4]: 60% and 37%
- Population Healthy Nuclei (%) [4]: 28% and 47%
- Population Mitochondria Different-Phenotype (%) [4]: 25% and 59%
- Population Mitotic Cells (%) [4]: 40% and 62%
- Population Normal (%) [4]: 68% and 90%
- Total Cell Count [4]: 83 and 51
- Population Apoptotic (%) [5]: 92%
- Population Fragmented Nuclei (%) [5]: 35%
- Population Healthy Nuclei (%) [5]: 39%
- Population Hoechst High Intensity Objects (%) [5]: 27%
- Population Membrane Permeable-Phenotype (%) [5]: 23%
- Population Mitochondria Different-Phenotype (%) [5]: 28%
- Population Mitotic Cells (%) [5]: 7%
- Population Normal (%) [5]: 72%
- Population Pyknosed Nuclei (%) [5]: 24%
- Population Tubulin-Different-Phenotype (%) [5]: 85%
- Total Cell Count [5]: 73
- Population Apoptotic (%) [6]: 70%
- Population Fragmented Nuclei (%) [6]: 27%
- Population Healthy Nuclei (%) [6]: 56%
- Population Hoechst High Intensity Objects (%) [6]: 9%
- Population Membrane Permeable-Phenotype (%) [6]: 24%
- Population Mitochondria Different-Phenotype (%) [6]: 43%
- Population Mitotic Cells (%) [6]: 30%
- Population Normal (%) [6]: 90%
- Population Pyknosed Nuclei (%) [6]: 15%
- Population Tubulin-Different-Phenotype (%) [6]: 100%
- Total Cell Count [6]: 72

Compound: C=CC(=O)Nc1cc2c(Nc3ccc(F)c(Cl)c3)ncnc2cc1OCCCN1CCOCC1.Cl.Cl [CANERTINIB DIHYDROCHLORIDE]
- Population Apoptotic (%) [7]: 73%
- Population Fragmented Nuclei (%) [7]: 35%
- Population Healthy Nuclei (%) [7]: 53%
- Population Hoechst High Intensity Objects (%) [7]: 29%
- Population Membrane Permeable-Phenotype (%) [7]: 28%
- Population Mitochondria Different-Phenotype (%) [7]: 21%
- Population Mitotic Cells (%) [7]: 26%
- Population Normal (%) [7]: 70%
- Population Pyknosed Nuclei (%) [7]: 10%
- Population Tubulin-Different-Phenotype (%) [7]: 83%
- Total Cell Count [7]: 198
- Population Apoptotic (%) [8]: 100%
- Population Fragmented Nuclei (%) [8]: 58%
- Population Healthy Nuclei (%) [8]: 35%
- Population Hoechst High Intensity Objects (%) [8]: 39%
- Population Membrane Permeable-Phenotype (%) [8]: 20%
- Population Mitochondria Different-Phenotype (%) [8]: 66%
- Population Mitotic Cells (%) [8]: 0%
- Population Normal (%) [8]: 60%
- Population Pyknosed Nuclei (%) [8]: 5%
- Population Tubulin-Different-Phenotype (%) [8]: 91%
- Total Cell Count [8]: 110
- Population Apoptotic (%) [1]: 56%
- Population Fragmented Nuclei (%) [1]: 35%
- Population Healthy Nuclei (%) [1]: 45%
- Population Hoechst High Intensity Objects (%) [1]: 13%
- Population Mitotic Cells (%) [1]: 43%
- Population Normal (%) [1]: 86%
- Population Pyknosed Nuclei (%) [1]: 18%
- Population Tubulin-Different-Phenotype (%) [1]: 20%
- Total Cell Count [1]: 227
- Population Apoptotic (%) [2]: 57%
- Population Fragmented Nuclei (%) [2]: 60%
- Population Healthy Nuclei (%) [2]: 31%
- Population Hoechst High Intensity Objects (%) [2]: 43%
- Population Membrane Permeable-Phenotype (%) [2]: 10%
- Population Mitochondria Different-Phenotype (%) [2]: 10%
- Population Mitotic Cells (%) [2]: 42%
- Population Normal (%) [2]: 56%
- Population Pyknosed Nuclei (%) [2]: 7%
- Population Tubulin-Different-Phenotype (%) [2]: 27%
- Total Cell Count [2]: 160
- Population Apoptotic (%) [9]: 71%
- Population Fragmented Nuclei (%) [9]: 26%
- Population Healthy Nuclei (%) [9]: 38%
- Population Hoechst High Intensity Objects (%) [9]: 41%
- Population Membrane Permeable-Phenotype (%) [9]: 19%
- Population Mitochondria Different-Phenotype (%) [9]: 51%
- Population Mitotic Cells (%) [9]: 28%
- Population Normal (%) [9]: 58%
- Population Pyknosed Nuclei (%) [9]: 35%
- Population Tubulin-Different-Phenotype (%) [9]: 64%
- Total Cell Count [9]: 137
- Population Apoptotic (%) [10]: 100%
- Population Fragmented Nuclei (%) [10]: 59%
- Population Healthy Nuclei (%) [10]: 26%
- Population Hoechst High Intensity Objects (%) [10]: 39%
- Population Membrane Permeable-Phenotype (%) [10]: 23%
- Population Mitochondria Different-Phenotype (%) [10]: 76%
- Population Mitotic Cells (%) [10]: 0%
- Population Normal (%) [10]: 60%
- Population Pyknosed Nuclei (%) [10]: 14%
- Population Tubulin-Different-Phenotype (%) [10]: 61%
- Total Cell Count [10]: 81
- Population Apoptotic (%) [3]: 79%
- Population Fragmented Nuclei (%) [3]: 36%
- Population Healthy Nuclei (%) [3]: 50%
- Population Hoechst High Intensity Objects (%) [3]: 12%
- Population Membrane Permeable-Phenotype (%) [3]: 1%
- Population Mitochondria Different-Phenotype (%) [3]: 10%
- Population Mitotic Cells (%) [3]: 20%
- Population Normal (%) [3]: 87%
- Population Pyknosed Nuclei (%) [3]: 12%
- Population Tubulin-Different-Phenotype (%) [3]: 11%
- Total Cell Count [3]: 220
- Population Apoptotic (%) [4]: 50%
- Population Fragmented Nuclei (%) [4]: 73%
- Population Healthy Nuclei (%) [4]: 20%
- Population Hoechst High Intensity Objects (%) [4]: 44%
- Population Membrane Permeable-Phenotype (%) [4]: 5%
- Population Mitochondria Different-Phenotype (%) [4]: 16%
- Population Mitotic Cells (%) [4]: 50%
- Population Normal (%) [4]: 55%
- Population Pyknosed Nuclei (%) [4]: 6%
- Population Tubulin-Different-Phenotype (%) [4]: 33%
- Total Cell Count [4]: 159
